Source: ChEMBL document CHEMBL3351257, “Total syntheses of parthenolide and its analogues with macrocyclic stereocontrol” (J Med Chem, 2014)

Key:
Assay type in all cases: functional, cell-based
C6 = test: Cytotoxicity against rat C6 cells assessed as cell viability after 72 hrs by CCK cell proliferation assay; conditions: C6, 72 h
In short: (§1)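 Cells plated at 3,000–5,000 per well; dosing began 24 h after plating, using a rising concentration series. After 72 h, cell counting kit reagent added and incubation continued 1–4 h. Viable cells read as OD at 450 nm. Inhibition rate = (1 − OD treated/OD control) × 100%. Wells in triplicate, each compound tested three times; IC50 is the mean of three independent experiments.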

[1] = Cytotoxicity against human SUM159 cells assessed as cell viability after 72 hrs by CCK cell proliferation assay; conditions: SUM-159-PT; in short: as §1
[2] = Cytotoxicity against human HL60 cells assessed as cell viability after 72 hrs by CCK cell proliferation assay; conditions: HL-60, 72 h; in short: as §1
MCF7 = test: Cytotoxicity against human MCF7 cells assessed as cell viability after 72 hrs by CCK cell proliferation assay; conditions: MCF7, 72 h; in short: as §1

Row | SMILES | IC50 (C6) [µM] | IC50 [1] [µM] | IC50 [2] [µM] | IC50 (MCF7) [µM]
1 | C=C1C(=O)O[C@H]2[C@@H]1CC/C(C)=C/CC[C@@]1(C)O[C@@H]21 | 24 | 12.3 | 2.9 | 17.6
2 | C=C1C(=O)O[C@H]2[C@@H]1CC/C(C)=C\CC[C@@]1(C)O[C@@H]21 | 41.8 | 3.5 | 4.2 | 13
3 | C=C1C(=O)O[C@@H]2C3O[C@]3(C)CC/C=C(\C)CC[C@@H]12 (stereo partly specified) | 6.6 | 10.3 | 2.5 | 6.9
4 | C=C1C(=O)O[C@H]2[C@H]1CC/C(C)=C\CC[C@@]1(C)O[C@@H]21 | 3.9 | 7.7 | 1.2 | 5.9
